Compound activity (PubChem)
A selection: hits, their analogues and other compounds. The true share with any hit is near 1.7%.
DNMT1 block: blocks human DNA methyltransferase DNMT1 | inhibition (reported as % activation of signal), % at 10 µM | P26358 | DNMT1 molecular beacon, Hinp1I cleavage, fluorescence | AID 588458 | 360,000 compounds, 0.83% hits; in the data active means inhibition above about 50%
SUMO1 PPI mod: SUMO1-SIM interaction modulation | SUMO1 binding to a labelled peptide, TR-FRET, 1 h | 360,000 compounds, 0.33% hits | inhibition, % at 20 µM | P63165 | AID 602429; in the data active means inhibition above about 37%
Casp6 inh: inhibitors of human caspase-6; purified caspase-6, Z-VEID-R110 cleavage fluorescence; inhibition, % at 12.5 µM; 350,000 compounds, 0.53% hits;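 active means mean inhibition across replicates at least about 35%, with every replicate also reaching that limit, limit read from the data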
Target sequence (P55212 24-179 limits assumed): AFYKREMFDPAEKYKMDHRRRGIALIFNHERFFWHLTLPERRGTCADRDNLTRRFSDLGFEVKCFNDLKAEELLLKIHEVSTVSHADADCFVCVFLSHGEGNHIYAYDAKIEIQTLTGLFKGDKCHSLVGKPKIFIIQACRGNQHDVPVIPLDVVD
Target sequence (P55212 194-293 limits assumed): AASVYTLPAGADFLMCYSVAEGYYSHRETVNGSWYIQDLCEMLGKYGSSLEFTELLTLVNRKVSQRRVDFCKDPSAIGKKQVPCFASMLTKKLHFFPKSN
STEP block: inhibitors of human striatal-enriched phosphatase STEP; 360,000 compounds, 0.25% hits; recombinant STEP, OMFP fluorogenic substrate, fluorescence; inhibition, % at 20 µM; P54829;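 active means inhibition at 20 µM, scaled per plate between control wells, above about 37%, limit read from the data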
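Assay system: isolated STEP enzyme / Timing: 20 min at room temperature, dark / Doses: 20 µM, 1% DMSO / Technique: fluorescence intensity, excitation 480 nm, emission 540 nm / Reagent: fluorogenic phosphatase substrate OMFP at 25 µM final / Measure: percent inhibition scaled to no-enzyme and uninhibited-enzyme controls, plate-pattern corrected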
Scp-1 inhibitor: inhibitors of human Scp-1 phosphatase; Recombinant Scp1, phosphopeptide, malachite green phosphate absorbance; inhibition, % at 20 µM; AID 493091; 340,000 compounds, 0.88% hits; Q9GZU7;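 active means inhibition above about 50% at 20 µM, limit read from the data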
Target sequence (Q9GZU7 76-261 limits assumed): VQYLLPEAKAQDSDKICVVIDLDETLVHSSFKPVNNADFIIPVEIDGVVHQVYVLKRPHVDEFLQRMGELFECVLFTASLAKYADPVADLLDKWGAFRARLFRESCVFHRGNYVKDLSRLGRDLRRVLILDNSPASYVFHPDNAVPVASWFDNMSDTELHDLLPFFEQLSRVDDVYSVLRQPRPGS
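Material – SCP-1 phosphatase catalytic domain, residues 76-261 · Buffer or medium – Acidic Tris acetate buffer with magnesium and detergent · Also added – Phospho 17-mer peptide substrate · Compound – single 20 µM dose, 1% DMSO · Times – 45 min room-temperature reaction, 5 min colour, 30 min stabiliser · Technique – Phosphate-binding colour reagent, absorbance read at 630 nm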
LMPTP inh: LMPTP (human) inhibition. P24666. recombinant LMPTP-A, OMFP fluorogenic substrate, fluorescence intensity. inhibition, % at 20 µM. 360,000 compounds, 0.22% hits. AID 651560;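 active means compounds that cut the enzyme signal by at least half of the control window in the single-dose screen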
Target sequence (P24666 whole entry, looked up): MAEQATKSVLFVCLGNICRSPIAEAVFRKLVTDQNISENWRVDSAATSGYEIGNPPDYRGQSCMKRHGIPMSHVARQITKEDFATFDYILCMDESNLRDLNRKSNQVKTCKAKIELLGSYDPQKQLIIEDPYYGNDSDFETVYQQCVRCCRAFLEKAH
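Test system: LMPTP-A phosphatase enzyme; input: 0.625 nM LMPTP-A final; reagent: OMFP substrate, 400 µM final; compound dosing: 20 µM single dose, 3% DMSO; incubation: 50 min dark incubation at room temperature; measured by: endpoint fluorescence intensity from OMFP dephosphorylation; measure: % inhibition relative to no-enzyme and uninhibited control wells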
A number is an active result; 0 = inactive; - = no result shown; ! = a repeat was not active.

SMILES	DNMT1 block	SUMO1 PPI mod	Casp6 inh	STEP block	Scp-1 inhibitor	LMPTP inh
COc1ccccc1-n1c(CNC(=O)c2ccc(S(=O)(=O)N3CCCCC3)cc2)n[nH]c1=S	0	0	40	0	0	0
Cc1ccc(CCNC(=O)C2CCN(S(=O)(=O)c3ccc4nc5c(c(C(=O)O)c4c3)CCCC5)CC2)cc1	0	0	62	0	0	0
O=C(/C=C1\SC(=O)N(CC(=O)Nc2ccc(Cl)cc2)C1=O)Nc1ccc(F)cc1	0	0	42.7	0	0	0
O=Cc1cscc1[B-](F)(F)F	-	-	66.1	-	-	-
O=[N+]([O-])c1cccc(/C=N/Nc2nc(C(Cl)(Cl)Cl)nc3ccccc23)c1	0	0	-	0	0	0
O=C(/C=C/c1ccccc1)c1cc(Br)ccc(=O)c1O	61	0	-	0	0	0
Cc1ccc(/C=C/C(=O)O)cc1S(=O)(=O)Nc1ccc2c(c1)OCO2	0	0	0	0	0	0
Cc1ccc(/C=C2\SC(=S)N(/N=C/c3cc([N+](=O)[O-])ccc3O)C2=O)o1	83	45	-	0	57	53
CNc1ccc(Br)cc(C(=O)/C=C/c2ccc(Cl)cc2Cl)c1=O	67.0	0	0	0	0	0
O=C(COC(=O)c1nc(Cl)ccc1Cl)Nc1ccc2[nH]c(=O)[nH]c2c1	0	63.5	0	0	0	0
O=C1c2ccccc2C(=O)C1c1ccnc2ccccc12	56	0	-	0	0	0
C=C1[C@H](C)CN[C@H]1CCO	0	0	42.5	0	0	0
O=C(c1ccccn1)N(Cc1ccco1)C1(C(=O)NC2CCCCC2)CCCCC1	0	0	-	0	0	0
CC(C)(C)c1cc(NC(=O)COC(=O)c2ccc(O)cc2O)n(-c2ccccc2)n1	0	0	0	0	0	0
COc1ccc(NC(=O)CSc2nc3scc(C)c3c(=O)[nH]2)cc1	0	0	0	0	0	0
COC(=O)[C@]12C[C@H](CC(=O)NCc3ccc(C)o3)C(=O)N(Cc3ccccc3)C1=C[C@H](C1CCCC1)O[C@@H]2C	-	-	66.0	-	-	-
CCOC(=O)C(Cc1ccnc2ccccc12)=NO	0	0	0	0	0	0
O=C(N/N=C/c1ccncc1)c1cc(-c2ccc(Br)s2)[nH]n1	0	0	0	0	0	0
Cc1ccc(NC(=O)CSc2nnc(C3CC3)n2N)cc1S(=O)(=O)N1CCOCC1	0	0	0	0	0	0
CS(=O)(=O)N1CCN(c2ccccc2NC(=O)c2cccc3ccccc23)CC1	0	0	-	0	0	0
O=C(CCl)N1CCN(S(=O)(=O)c2ccc3ccccc3c2)CC1	0	0	74	0	0	0
COc1cc(N)c(Cl)cc1C(=O)NC1CCN(Cc2ccccc2)CC1	0	0	49	0	0	0
Cc1ccc2oc(-c3ccccc3C(=O)O)cc(=O)c2c1	0	0	-	0	0	0
CCNc1ccc(Br)cc(C(=O)/C=C/c2c(Cl)cccc2Cl)c1=O	83.7	0	-	0	0	0
CCC(C)Nc1nc2c(C)cccn2c(=O)c1C=Nc1ccc(OC)cc1 (stereo unspecified)	0	0	41	0	0	0
SMILES	DNMT1 block	SUMO1 PPI mod	Casp6 inh	STEP block	Scp-1 inhibitor	LMPTP inh
COc1ccccc1NC(=O)CCc1nnc2ccc(N3CCCCC3)nn12	0	0	0	0	0	0
Cc1ccc(Nc2ncnc3sccc23)c(C)c1	0	0	98.8	0	0	0
O=C(Cn1c2ccc(F)cc2c2nc3n(c(=O)c21)CCS3)NC1CCCC1	0	0	52.3	0	0	0
COc1cc(OC)cc(C(=O)OCC(=O)Nc2nnc(-c3ccccc3)o2)c1	0	0	0	0	0	0
Cc1ccc(CCN2CC(C(=O)NCCN3CCOCC3)CC2=O)cc1 (stereo unspecified)	-	-	-	-	0	-
CCC[n+]1c(C)sc2c3c(ccc21)CCCC3	0	0	-	0	98	0
S=C(Nc1ccc2nsnc2c1)N1CCCCCC1	0	0	56	0	0	0
CCOC(=O)/C=c1\s/c(=C\c2ccc(C(=O)OC)cc2)c(=O)n1CC(=O)Nc1ccccc1	0	0	0	0	0	0
CCOC(=O)N1CCN(c2cc(NCCC(=O)O)c3c4c(onc24)-c2ccccc2C3=O)CC1	67	44	-	0	76	0
C=CCn1c(=O)[nH]c2nc3cc(N=CN(C)C)c(C)cc3nc2c1=O	0	0	0	0	0	0
CCOC(=O)c1c(/N=C/c2ccc(C)cc2O)sc2c1CCN(C)C2	0	0	0	0	0	0
O=C(c1nc2ccccn2c1CN1CCCC(c2nc3ccccc3o2)C1)N1CCCC1 (stereo unspecified)	0	0	51	0	0	0
COC1CCN(Cc2c(C(=O)N3C[C@@H](C)O[C@@H](C)C3)nc3ccc(Cl)cn23)CC1	0	0	0	0	0	0
CCCCCCC(=O)Nc1nc(C)c(-c2csc(Nc3cc(OC)ccc3OC)n2)s1	0	70	0	0	0	0
COc1ccccc1-c1cc(N)n(S(=O)(=O)c2ccc(F)c(C)c2)n1	0	0	0	0	0	0
COc1cc(SC)ccc1C(=O)NCC1CCCCC1	0	0	0	0	0	0
O=C(O)/C(=C\c1cccc(O)c1)c1ccc(S(=O)(=O)N2CCCC2)s1	0	0	57.9	0	0	0
Cc1c(C(=O)O)sc(S(=O)(=O)N2CCN(C(=O)CCc3ccccc3)CC2)c1C(=O)O	0	0	0	0	0	0
Fc1cccc2sc(Nc3nnc(-c4ccccc4)o3)nc12	0	0	-	0	51	0
Cc1cc(NS(=O)(=O)c2ccc(NC(=O)COc3ccccc3[N+](=O)[O-])cc2)no1	0	0	73.6	0	0	0
O=C(CSc1nnc(C2CC2)n1-c1ccccc1)NCCN1C(=O)CSC1=O	0	0	-	0	0	0
Cc1cc(C2(O)C(=O)Nc3ccccc32)ccc1F (stereo unspecified)	0	0	35.7	0	0	0
Cn1c(/N=C/c2c(O)ccc3ccccc23)nc2ccccc21	0	82	-	0	0	0
Cc1ccc(S(=O)(=O)N(C)C[C@@H]2Oc3ccc(NC(=O)C4CCCCC4)cc3C(=O)N([C@@H](C)CO)C[C@H]2C)cc1	-	-	0	-	-	-
Cc1cnc(=O)[nH]c1SCc1ccc(C(F)(F)F)cc1	0	0	0	0	0	0
CCOc1ccc(CNC(=O)CCc2cn(C)c3ccccc23)cc1OC	0	0	0	0	0	0
C[C@H]1CN([C@@H](C)CO)S(=O)(=O)c2ccc(-c3ccc(F)cc3)cc2O[C@H]1CN(C)C(=O)c1ccccc1F	-	-	0	-	-	-
Cc1cc(NCC2CCCCC2)nc2ccccc12	0	0	0	0	0	0
